Screening results: PubChem BioAssay, several laboratories
A selection: hits, their analogues and other compounds. The true share with any hit is near 4.9%.
STAT1 inh: STAT1 signaling inhibitors, primary screen, cell-based, HTS, luciferase reporter; NIH 3T3 STAT1-luciferase reporter, IFN-gamma, luminescence; inhibition, % at 5.5 µM; actives 0.35% (n = 200,000); AID 920, 2007;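 active = inhibition above a set limit, the mean inhibition across all tested compounds plus 3 SD, cut at about 34% in these data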;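 note: 0% = IFN-gamma with DMSO and 100% = IFN-gamma with 300 µM nifuroxazide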
STAT3 act: IL-6 driven STAT3 reporter potentiators, primary screen, U3A cells, luciferase, luminescence, MLSCN library; activation (% of control), % at 5.6 µM; IL-6 STAT3-luciferase reporter; 100% = signal with IL-6 EC80 alone; actives 0.91% (n = 190,000);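 active = activation above the screen-wide mean of compound activation plus 3 SD, cut at about 130% in these data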;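 note: 0% = background luminescence of wells with medium and substrate only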
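Material: STAT3-luciferase reporter U3A cells. Controls: IL-6-treated wells, 100% activation. Read-out: % activation versus median of IL-6-stimulated wells. Probe or stimulus: IL-6 stimulus at 33 ng/mL final. Timing: compound 1 h, then IL-6 6 h at 37 °C. Signal: reporter luminescence signal.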
STAT3 inh: IL-6 driven STAT3 reporter inhibitors, primary screen, U3A cells, luciferase, luminescence, MLSCN library; IL-6 STAT3-luciferase reporter; host cell line lacks STAT1; inhibition, % at 5.5 µM; actives 0.89% (n = 190,000); AID 862, 2007;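 active = inhibition above the mean inhibition across all screened compounds plus 3 SD, cut at about 44% in these data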;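 note: 0% = DMSO only wells and 100% = 100 µM nifuroxazide control wells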
STAT1 act: STAT1 signaling activators, primary screen, cell-based, HTS, luciferase reporter; NIH 3T3 STAT1-luciferase reporter, IFN-gamma, luminescence; 100% = IFN-gamma alone, no compound; actives 2.6% (n = 200,000); activation (% of control), % at 5.5 µM; AID 932, 2007;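 active = activation above the screen-wide mean activation plus 3 SD, cut at about 130% in these data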;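 note: raw ratio to IFN-gamma control signal so 100% means no change and 0% no light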
APP 5'UTR act: activators of APP 5'UTR luciferase reporter, primary screen, SH-SY5Y cells; activation, % at 2 µM; actives 1% (n = 190,000); SH-SY5Y APP 5'UTR luciferase reporter, luminescence; zero percent = DMSO vehicle wells;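 active = activation above a set limit, based on mean plus 3 SD of controls, cut at about 140% in these data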
NF-kB expr up: activators of NF-kB expression in neurons, primary screen, cell-based, HTS | human neuronal cells, NF-kB reporter expression; hits give high values | fold change at 12.5 µM | actives 1.6% (n = 190,000) | AID 1239, 2008; in the data active = fold change above about 3.3
An asterisk follows results filed as active.

For Oc1ccccc1/C=N/N1CCCCC1 the results were STAT1 inh -16, STAT3 act 93, STAT3 inh 8, STAT1 act 115, APP 5'UTR act -4 and NF-kB expr up 1.2.
`Cc1ccsc1/C=N/NC(=O)c1ccccn1` gave STAT1 inh -54, STAT3 act 94, STAT3 inh 6, STAT1 act 148*, APP 5'UTR act 85 and NF-kB expr up 2.5.
Screening CCOC(=O)c1c(C2CC2)csc1NC(=O)COC(=O)CCS(=O)(=O)c1ccc(C)cc1 returned STAT1 inh 7, STAT3 act 106, STAT3 inh -5, STAT1 act 93, APP 5'UTR act -6 and NF-kB expr up 1.1.
Screening CSc1ccccc1NC(=O)NCCCl returned STAT1 inh 3, STAT3 act 100, STAT3 inh 8, STAT1 act 96, APP 5'UTR act -7 and NF-kB expr up 1.1.
`Cc1cccc(OCC(=O)O/N=C(\N)c2ccccn2)c1C` gave STAT1 inh -43, STAT3 act 104, STAT3 inh -1, STAT1 act 138*, APP 5'UTR act 72 and NF-kB expr up 2.2.
For COc1ccc(CNC(=O)c2cc(-c3cccs3)on2)cc1 the results were STAT1 inh -7, STAT3 act 104, STAT3 inh 0, STAT1 act 106, APP 5'UTR act 2 and NF-kB expr up 1.3.
`O=c1[nH]c(S)nc2sc3c(c12)CCCC3` gave STAT1 inh -7, STAT3 act 99, STAT3 inh 10, STAT1 act 106, APP 5'UTR act -6 and NF-kB expr up 0.99.
Screening CCCNc1nc2c(c(=O)n(C)c(=O)n2C)n1CCc1ccccc1 returned STAT1 inh 19, STAT3 act 90, STAT3 inh 14, STAT1 act 83, APP 5'UTR act 7 and NF-kB expr up 0.76.
COc1ccc(C(=O)Nc2ccc(N3CCCC3)cc2)cc1 was read as STAT1 inh -1, STAT3 act 89, STAT3 inh 18, STAT1 act 101, APP 5'UTR act 20 and NF-kB expr up 1.6.
`COc1ccc(Nc2cc(C)c3ccccc3n2)cc1` gave STAT1 inh -37, STAT3 act 95, STAT3 inh 13, STAT1 act 132*, APP 5'UTR act 85 and NF-kB expr up 2.
For S=C(Nc1ccccc1Cl)N1CCCCCC1 the results were STAT1 inh -9, STAT3 act 96, STAT3 inh 10, STAT1 act 109, APP 5'UTR act 6 and NF-kB expr up 1.6.
`N/C(=N\OC(=O)c1ccc2c(c1)OCO2)c1ccc([N+](=O)[O-])cc1` gave STAT1 inh -34, STAT3 act 101, STAT3 inh 3, STAT1 act 129*, APP 5'UTR act 49 and NF-kB expr up 1.7.
Screening Cc1n[nH]c(=O)n1-c1ccc(OCc2ccccc2)cc1 returned STAT1 inh -26, STAT3 act 107, STAT3 inh -2, STAT1 act 122, APP 5'UTR act 31 and NF-kB expr up 1.7.
CCOC(=O)c1ccc2ncc(-c3ccccc3)nc2c1 was read as STAT1 inh -54, STAT3 act 90, STAT3 inh 14, STAT1 act 148*, APP 5'UTR act 139* and NF-kB expr up 4.2*.
`CN1N=C(/C=C/c2ccccc2)CCC1=O` gave STAT1 inh -23, STAT3 act 91, STAT3 inh 13, STAT1 act 122, APP 5'UTR act 58 and NF-kB expr up 1.8.
Screening O=c1c(Cl)c(Nc2cccc(Cl)c2)cnn1-c1nc2ccccc2s1 returned STAT1 inh -56, STAT3 act 92, STAT3 inh 7, STAT1 act 150*, APP 5'UTR act 116 and NF-kB expr up 1.9.
